# According to paper PMC4467585 (Journal of Thoracic Oncology, 2015):
# pIC50: −log10 of the molar value. Where two headings read alike, the source gives them in different places.
# What was measured:
# c-MET = conditions: unlike crizotinib; cited from earlier work
# [1] = Phase I study: DLTs, MTD and adverse events; assay type: in vivo, human; conditions: for Dose-limiting toxicity: one patient
# Method in brief: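 Adult Japanese patients with ALK-rearranged advanced tumors, progressed on standard therapy. Oral test compound: single dose in a 3-day PK run-in, then once daily in continuous 21-day cycles, 300–750 mg. Cohorts of 3–6 escalated by Bayesian logistic regression model with overdose control (<25% posterior DLT probability in ≥33–≤100% interval). DLTs assessed over cycle 1 including run-in; AEs graded CTCAE v4.03; data cutoff July 4, 2014.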
# InsR = conditions: enzyme panel; cited from earlier work
# [2] = test system: alectinib-resistant tumor; conditions: patient who had progressed on alectinib; cited from earlier work
# [3] = ASCEND-1; cited from earlier work
# [4] = test system: EML4-ALK xenograft models of NSCLC; conditions: including those exhibiting crizotinib resistance; cited from earlier work
# IGF-1R = conditions: enzyme panel; cited from earlier work
# ALK [5] = conditions: cellular level; cited from earlier work
# ALK-rearranged tumors = assay: Phase I study: tumor response, all patients incl. IMT; assay type: in vivo, human; conditions: 11 of 20, 300 to 750 mg
# Method in brief: (§1)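 Investigators assessed response by RECIST v1.1 using CT or MRI at baseline, then day 1 of every odd cycle (−3 to +14 days), excluding cycle 1 day 1. NSCLC patients also had brain MRI or head CT. Oral test compound was given once daily in 21-day cycles. Expansion patients were pooled with escalation patients at the same dose. ORR was reported with exact Clopper–Pearson 95% CI; data cutoff July 4, 2014.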
# [6] = Phase I study: single- and multiple-dose plasma pharmacokinetics; assay type: in vivo, human
# ALK [7] = conditions: enzyme-based assays; cited from earlier work
# ALK-rearranged NSCLC [8] = conditions: ASCEND-1, cited from earlier work; for PFS: 750 mg once daily
# ALK-rearranged NSCLC [9] = assay type: in vivo, human; conditions: for Duration of response to ceritinib: previously treated with alectinib
# Method in brief: as §1
# ALK [10] = conditions: more potent; cited from earlier work
# STK22D = conditions: enzyme panel; cited from earlier work
# [11] = ASCEND-1, cited from earlier work
# [12] = cited from earlier work
# [13] = PK run-in, ln(parameter) = exponent × ln(dose) + constant, 300 to 750 mg
compound,measurement,setting,value
"Cc1cc(Nc2ncc(Cl)c(Nc3ccccc3S(=O)(=O)C(C)C)n2)c(OC(C)C)cc1C1CCNCC1 [Ceritinib, 5-chloro-N2-(2-isopropoxy-5-methyl-4-(piperidin-4-yl)phenyl)-N4-(2-(isopropylsulfonyl)phenyl)pyrimidine-2,4-diamine]",Inhibition of the kinase activity of c-MET,c-MET,did not inhibit
same,Dose-limiting toxicity,[1]; 600 mg once daily,grade 3 lipase increase
same,Dose-limiting toxicity,[1]; 750 mg once daily,grade 3 drug-induced liver injury
same,Posterior probability of DLT rate being in the excessive toxicity interval (≥33% to ≤100%),"[1]; 750-mg once-daily dose, BLRM",7.3%
same,Maximum-tolerated dose (MTD),"[1]; Japanese patients with ALK-rearranged tumors, oral",750 mg once daily
same,Adverse event: diarrhea,"[1]; all patients, 300 to 750 mg",75%
same,Adverse event: nausea,"[1]; all patients, 300 to 750 mg",95%
same,Adverse event: vomiting,"[1]; all patients, 300 to 750 mg",75%
same,Patients with at least one dose interruption due to AEs,"[1]; all patients, 11 patients",55%
same,Patients with at least one dose reduction due to AEs,"[1]; all patients, nine patients",45%
same,Patients reporting grade 3/4 AEs,"[1]; all patients, sixteen patients",80%
same,Patients reporting grade 3/4 AEs suspected to be drug related,"[1]; all patients, ten patients",50%
same,Grade 3/4 increased ALT suspected to be drug related,"[1]; all patients, two patients",10%
same,Patients in whom AEs led to discontinuation,"[1]; all patients, two patients",10%
same,pIC50,InsR,8.15
same,Increase in exposure in Asian patients compared with non-Asian patients,[3],< 30%
same,Antitumor activity in xenograft models,[4],marked antitumor activity
same,pIC50,IGF-1R,8.10
same,Overall response rate,ALK-rearranged tumors,55%
same,"Exponent of power model, AUC0–24 versus dose",[6]; [13],1.04
same,"Exponent of power model, Cmax versus dose",[6]; [13],0.909
same,half-life,"[6]; human, plasma, oral",1320 to 1980 min
same,Tmax,"[6]; human, plasma, oral, Median Tmax, across the tested doses and profile days",2 to 7 h
same,Exposure numerically higher compared with Asian patients in ASCEND-1,[6]; n = 3,< 30%
same,PFS,ALK-rearranged NSCLC [8]; ALK inhibitor naive (n = 83),18.4 months
same,PFS,ALK-rearranged NSCLC [8]; previously treated with crizotinib (n = 163),6.9 months
same,ORR,ALK-rearranged NSCLC [8]; ALK inhibitor naive,72.3%
same,ORR,ALK-rearranged NSCLC [8]; all patients (n = 246),61.8%
same,ORR,ALK-rearranged NSCLC [8]; previously treated with crizotinib,56.4%
same,"Partial response, patients",ALK-rearranged NSCLC [9]; ALKi-naive NSCLC patients,two of four
same,"Partial response, patients",ALK-rearranged NSCLC [9]; alectinib-pretreated NSCLC patients,two of four
same,"Partial response, patients",ALK-rearranged NSCLC [9]; crizotinib-pretreated NSCLC patients,five of nine
same,PR among patients previously treated with ALK inhibitors,ALK-rearranged NSCLC [9]; eight of 15 NSCLC patients,53%
same,Patients with a reduction in the size of target lesions,ALK-rearranged NSCLC [9]; of the 16 evaluable NSCLC patients,15 patients
same,Disease control rate,"ALK-rearranged NSCLC [9]; patients with NSCLC across all dose groups, 13 of 19",68%
same,Potency compared with crizotinib in inhibiting ALK,ALK [10],20 fold
same,pIC50,STK22D,7.64
same,Incidence of drug-related grade 3/4 AEs,[11],49%
same,Maximum-tolerated dose (MTD),[11]; oral,750 mg once daily
C[C@@H](Oc1cc(-c2cnn(C3CCNCC3)c2)cnc1N)c1c(Cl)ccc(F)c1Cl [Crizotinib],"Gastrointestinal AEs (including nausea, diarrhea, and vomiting)",[12],39–56%
